pIC50: −log10 of the molar value. Activity calls are given as the source filed them. The calls are words filed in the database; no cut-off is given here.
molecular target: T1, NPC intracellular cholesterol transporter 1 (Mus musculus) (UniProt O35604); assay: Inhibition of mouse NPC1 interaction to Ebola virus GP expressed in LE/LY membrane of CHO cells by immunoblotting; assay type: cell-based; details: not given
T1 sequence (whole entry): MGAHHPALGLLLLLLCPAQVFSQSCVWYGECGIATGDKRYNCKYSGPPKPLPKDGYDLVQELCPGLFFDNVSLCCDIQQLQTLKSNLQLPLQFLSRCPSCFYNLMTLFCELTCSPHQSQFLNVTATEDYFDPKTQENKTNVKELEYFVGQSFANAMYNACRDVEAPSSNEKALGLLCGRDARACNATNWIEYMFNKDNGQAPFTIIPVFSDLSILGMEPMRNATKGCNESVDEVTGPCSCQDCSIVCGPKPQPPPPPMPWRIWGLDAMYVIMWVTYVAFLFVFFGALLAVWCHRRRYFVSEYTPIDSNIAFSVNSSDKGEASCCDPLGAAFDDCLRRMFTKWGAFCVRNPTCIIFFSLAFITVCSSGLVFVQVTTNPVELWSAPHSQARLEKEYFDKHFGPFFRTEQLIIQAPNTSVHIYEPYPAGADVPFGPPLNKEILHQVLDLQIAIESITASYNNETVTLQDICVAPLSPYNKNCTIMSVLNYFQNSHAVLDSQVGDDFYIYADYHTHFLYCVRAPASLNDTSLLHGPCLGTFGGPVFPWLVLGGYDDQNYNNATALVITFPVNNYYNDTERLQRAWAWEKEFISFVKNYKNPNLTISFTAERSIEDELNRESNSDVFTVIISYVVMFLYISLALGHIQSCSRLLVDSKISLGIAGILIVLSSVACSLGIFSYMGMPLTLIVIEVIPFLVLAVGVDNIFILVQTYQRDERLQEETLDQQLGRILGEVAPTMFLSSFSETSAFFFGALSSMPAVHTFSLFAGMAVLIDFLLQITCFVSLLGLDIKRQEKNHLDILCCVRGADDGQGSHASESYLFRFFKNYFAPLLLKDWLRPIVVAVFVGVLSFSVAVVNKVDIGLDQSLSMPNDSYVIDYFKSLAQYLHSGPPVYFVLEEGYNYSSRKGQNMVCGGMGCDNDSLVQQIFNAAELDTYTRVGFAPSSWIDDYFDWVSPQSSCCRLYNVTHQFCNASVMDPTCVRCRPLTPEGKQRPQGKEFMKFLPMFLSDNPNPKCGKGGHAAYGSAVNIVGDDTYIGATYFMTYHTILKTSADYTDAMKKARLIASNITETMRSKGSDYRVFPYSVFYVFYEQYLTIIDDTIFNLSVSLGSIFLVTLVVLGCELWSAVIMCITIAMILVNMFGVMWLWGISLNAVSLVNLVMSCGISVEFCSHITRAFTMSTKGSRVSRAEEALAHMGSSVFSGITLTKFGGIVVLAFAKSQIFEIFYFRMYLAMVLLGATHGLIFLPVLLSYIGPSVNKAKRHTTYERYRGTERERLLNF
Summary of the method: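 Late endosome/lysosome membranes from NPC1-null CHO cells, or the same cells stably expressing mouse NPC1, were immobilized on ELISA plates. They were incubated with protease-cleaved Ebola GP in the presence of test compound at specified concentrations. After washing off unbound GP, membranes were solubilized in NP40 and bound GP was detected by GP1-antibody immunoblot. Results are representative of six experiments.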

| SMILES | inhibition |
| --- | --- |
| O=C(CC12CC3CC(CC(C3)C1)C2)NCC(=O)N1CCN(Cc2ccccc2)CC1 | Active |
| O=C(CC12CC3CC(CC(C3)C1)C2)NCC(=O)N1CCC(Cc2ccccc2)CC1 | Active |
| O=C(CC12CC3CC(CC(C3)C1)C2)NCCC(=O)N1CCN(Cc2ccccc2)CC1 | Active |

test system: Ebolavirus; assay: Antiviral activity against Ebola virus by cell based luciferase reporter gene assay; assay type: functional, Ebola virus sp.; details: Orthoebolavirus

| SMILES | pIC50 |
| --- | --- |
| O=C(CC12CC3CC(CC(C3)C1)C2)NCC(=O)N1CCN(Cc2ccccc2)CC1 | 5.89 |
| N#Cc1cccc(CN2CCN(C(=O)CNC(=O)CC34CC5CC(CC(C5)C3)C4)CC2)c1 | 5.92 |
| O=C(CC12CC3CC(CC(C3)C1)C2)NCC(=O)N1CCC(Cc2ccccc2)CC1 | 5.89 |
| CNC(=O)c1ccc(COc2ccccc2CN2CCN(C(=O)CNC(=O)CC34CC5CC(CC(C5)C3)C4)CC2)cc1 | 5.68 |
| O=C(CC12CC3CC(CC(C3)C1)C2)NCC(=O)N1CCN(Cc2cccnc2)CC1 | 5.17 |
| N#CCC(NC(=O)CC12CC3CC(CC(C3)C1)C2)C(=O)N1CCN(Cc2ccccc2)CC1 (stereo unspecified) | 4.66 |
| CN(C)C(=O)c1ccc(COc2ccccc2CN2CCN(C(=O)CNC(=O)CC34CC5CC(CC(C5)C3)C4)CC2)cc1 | 5.48 |
| COc1ccc(CN2CCN(C(=O)CNC(=O)CC34CC5CC(CC(C5)C3)C4)CC2)cc1 | 5.27 |
| O=C(CC12CC3CC(CC(C3)C1)C2)NCC(=O)N1CCN(Cc2cc(Br)ccc2O)CC1 | 6.30 |
| O=C(CC12CC3CC(CC(C3)C1)C2)NCC(=O)N1CCN(Cc2ccncc2)CC1 | 4.84 |
| O=C(CC12CC3CC(CC(C3)C1)C2)NCC(=O)N1CCN(Cc2ccc(Br)cc2)CC1 | 5.49 |
| CC(C)(C)CC(=O)NCC(=O)N1CCN(Cc2ccccc2)CC1 | < 4.40 |
| O=C(CC12CC3CC(CC(C3)C1)C2)NCC(=O)N1CCN(Cc2cccc(Br)c2)CC1 | 6.00 |
| O=C(CC12CC3CC(CC(C3)C1)C2)NCC(=O)N1CCN(Cc2ccccc2OCc2ccccc2[N+](=O)[O-])CC1 | 5.80 |
| O=C(CC12CC3CC(CC(C3)C1)C2)NCC(=O)N1CCN(C(=O)c2ccccc2)CC1 | 5.52 |
| O=C(CC12CC3CC(CC(C3)C1)C2)NCC(=O)N1CCN(C(c2ccccc2)c2ccccc2)CC1 | < 5.00 |
| CC(C)C(NC(=O)CC12CC3CC(CC(C3)C1)C2)C(=O)N1CCN(Cc2ccccc2)CC1 (stereo unspecified) | < 4.40 |
| Cc1cc(O)cc(C)c1CN1CCN(C(=O)CNC(=O)CC23CC4CC(CC(C4)C2)C3)CC1 | 5.10 |
| O=C(CC12CC3CC(CC(C3)C1)C2)NCC(=O)N1CCN(Cc2ccccc2OCc2ccc([N+](=O)[O-])cc2)CC1 | 5.77 |
| O=C(CC12CC3CC(CC(C3)C1)C2)NCC(=O)N1CCN(Cc2ccc(Cl)c(Cl)c2)CC1 | 6.12 |
| COc1cccc(CN2CCN(C(=O)CNC(=O)CC34CC5CC(CC(C5)C3)C4)CC2)c1 | 5.70 |
| CC(NC(=O)CC12CC3CC(CC(C3)C1)C2)C(=O)N1CCN(Cc2ccccc2)CC1 (stereo unspecified) | < 4.40 |
| COC(=O)c1cccc(CN2CCN(C(=O)CNC(=O)CC34CC5CC(CC(C5)C3)C4)CC2)c1 | 4.85 |

| SMILES | pIC50 |
| --- | --- |
| O=C(CC12CC3CC(CC(C3)C1)C2)NCC(=O)N1CCN(Cc2ccc(Cl)cc2Cl)CC1 | 5.18 |
| O=C(CC12CC3CC(CC(C3)C1)C2)NCC(=O)N1CCN(Cc2ccccc2OCc2ccncc2)CC1 | 6.10 |
| O=C(CC12CC3CC(CC(C3)C1)C2)NC(CCC(=O)OCc1ccccc1)C(=O)N1CCN(Cc2ccccc2)CC1 (stereo unspecified) | 5.06 |
| CC(O)C(NC(=O)CC12CC3CC(CC(C3)C1)C2)C(=O)N1CCN(Cc2ccccc2)CC1 (stereo unspecified) | < 4.40 |
| O=C(NCC(=O)N1CCN(Cc2ccccc2)CC1)c1ccccc1 | 4.51 |
| COC(=O)c1ccc(CN2CCN(C(=O)CNC(=O)CC34CC5CC(CC(C5)C3)C4)CC2)cc1 | 4.82 |
| O=C(CC12CC3CC(CC(C3)C1)C2)NCCCC(=O)N1CCN(Cc2ccccc2)CC1 | 4.66 |
| O=C(CC12CC3CC(CC(C3)C1)C2)NCC(=O)N1CCN(Cc2ccccc2OCc2ccc(C(=O)O)cc2)CC1 | 5.40 |
| N#Cc1ccc(COc2ccccc2CN2CCN(C(=O)CNC(=O)CC34CC5CC(CC(C5)C3)C4)CC2)cc1 | 5.36 |
| O=C(CC1CCCCC1)NCC(=O)N1CCN(Cc2ccccc2)CC1 | < 4.40 |
| COc1cccc(COc2ccccc2CN2CCN(C(=O)CNC(=O)CC34CC5CC(CC(C5)C3)C4)CC2)c1 | 5.72 |
| O=C(CC12CC3CC(CC(C3)C1)C2)NCC(=O)N1CCN(Cc2ccc3ccccc3c2)CC1 | 5.52 |
| O=C(CC12CC3CC(CC(C3)C1)C2)NCCC(=O)N1CCN(Cc2ccccc2)CC1 | 4.77 |
| O=C(Cc1ccccc1)NCC(=O)N1CCN(Cc2ccccc2)CC1 | < 4.40 |
| N#Cc1ccc(CN2CCN(C(=O)CNC(=O)CC34CC5CC(CC(C5)C3)C4)CC2)cc1 | 5.10 |
| Cc1cccc(CN2CCN(C(=O)CNC(=O)CC34CC5CC(CC(C5)C3)C4)CC2)c1 | 5.96 |
| O=C(CC12CC3CC(CC(C3)C1)C2)NCC(=O)N1CCN(Cc2ccccc2O)CC1 | 5.54 |
| O=C(CC12CC3CC(CC(C3)C1)C2)NCC(=O)N1CCN(Cc2ccc(C(=O)O)cc2)CC1 | < 4.40 |
| O=C(CNC(=O)C12CC3CC(CC(C3)C1)C2)N1CCN(Cc2ccccc2)CC1 | 4.54 |
| O=C(CC12CC3CC(CC(C3)C1)C2)NCC(=O)N1CCN(Cc2ccc(Cl)cc2)CC1 | 5.60 |
| O=C(CC12CC3CC(CC(C3)C1)C2)NCC(=O)N1CCN(Cc2cccc(OCc3ccccc3)c2)CC1 | 5.40 |
| O=C(CC12CC3CC(CC(C3)C1)C2)NCC(=O)N1CCN(Cc2cccc(C(=O)O)c2)CC1 | < 4.40 |
| O=C(CC12CC3CC(CC(C3)C1)C2)NCC(=O)N1CCN(Cc2ccccc2OCc2cccc(Br)c2)CC1 | 5.62 |

| SMILES | pIC50 |
| --- | --- |
| O=C(NCC(=O)N1CCN(Cc2ccccc2)CC1)C1CCCCC1 | 4.57 |
| COC(=O)c1ccccc1CN1CCN(C(=O)CNC(=O)CC23CC4CC(CC(C4)C2)C3)CC1 | 5.10 |
| COc1ccccc1CN1CCN(C(=O)CNC(=O)CC23CC4CC(CC(C4)C2)C3)CC1 | 5.68 |
| O=C(CC12CC3CC(CC(C3)C1)C2)NCC(=O)N1CCN(Cc2ccccc2C(F)(F)F)CC1 | 5.74 |
| CC(=O)Nc1ccc(CN2CCN(C(=O)CNC(=O)CC34CC5CC(CC(C5)C3)C4)CC2)cc1 | 5.12 |
| O=C(CC12CC3CC(CC(C3)C1)C2)NCC(=O)N1CCN(Cc2cccc(C(F)(F)F)c2)CC1 | 5.59 |
| N#Cc1ccccc1CN1CCN(C(=O)CNC(=O)CC23CC4CC(CC(C4)C2)C3)CC1 | 5.41 |
| O=C(CC12CC3CC(CC(C3)C1)C2)NCC(=O)N1CCN(Cc2ccccc2OCc2cccnc2)CC1 | 5.68 |
| Cc1ccc(CN2CCN(C(=O)CNC(=O)CC34CC5CC(CC(C5)C3)C4)CC2)cc1 | 5.96 |
| O=C(CC12CC3CC(CC(C3)C1)C2)NCC(=O)N1CCN(Cc2ccccc2OCc2ccccc2)CC1 | 5.70 |
| O=C(CC12CC3CC(CC(C3)C1)C2)NCC(=O)N1CCN(Cc2ccc(O)cc2)CC1 | 5.15 |
| O=C(Cc1ccc(Cl)cc1)NCC(=O)N1CCN(Cc2ccccc2)CC1 | 4.72 |
| CC(C)CC(NC(=O)CC12CC3CC(CC(C3)C1)C2)C(=O)N1CCN(Cc2ccccc2)CC1 (stereo unspecified) | 4.54 |
| Cc1cccc(COc2ccccc2CN2CCN(C(=O)CNC(=O)CC34CC5CC(CC(C5)C3)C4)CC2)c1 | 6.46 |
| O=C(CC12CC3CC(CC(C3)C1)C2)NCC(=O)N1CCN(Cc2cccc3ccccc23)CC1 | 5.47 |
| CC(OCc1ccccc1)C(NC(=O)CC12CC3CC(CC(C3)C1)C2)C(=O)N1CCN(Cc2ccccc2)CC1 (stereo unspecified) | 4.54 |
| O=C(CC12CC3CC(CC(C3)C1)C2)NCC(=O)N1CCN(Cc2ccccc2Br)CC1 | 5.47 |
| O=C(CC12CC3CC(CC(C3)C1)C2)NCC(=O)N1CCN(Cc2ccccc2Cl)CC1 | 5.49 |
| COC(=O)c1cccc(COc2ccccc2CN2CCN(C(=O)CNC(=O)CC34CC5CC(CC(C5)C3)C4)CC2)c1 | 5.62 |
| O=C(CC12CC3CC(CC(C3)C1)C2)NCC(=O)N1CCN(Cc2ccccc2C(=O)O)CC1 | < 4.40 |
| CN(CC(=O)N1CCN(Cc2ccccc2)CC1)C(=O)CC12CC3CC(CC(C3)C1)C2 | 5.17 |
| O=C(CC12CC3CC(CC(C3)C1)C2)NCC(=O)N1CCN(Cc2ccccn2)CC1 | 5.07 |

Source: ChEMBL document CHEMBL2321771, “Inhibition of Ebola Virus Infection: Identification of Niemann-Pick C1 as the Target by Optimization of a Chemical Probe” (ACS Med Chem Lett, 2013)
